Data on 14 compounds can be found in ChEMBL document CHEMBL3608299, “Identification of N-acylhydrazone derivatives as novel lactate dehydrogenase A inhibitors” (Eur J Med Chem, 2015).

Structures are written as SMILES. pIC50, pKi: −log10 of the molar value. Calls of active or inactive are those of the source. The rule behind the calls is not given here.

Data set [1] has as its target T1, L-lactate dehydrogenase A chain (Homo sapiens, UniProt P00338). Put plainly: Inhibition of human liver purified lactate dehydrogenase-A using pyruvate as substrate assessed as NADH oxidation for 3 mins by fluorimetric method. A digest of the protocol: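 Purified human LDH-A was run in a fluorimetric assay. Values were obtained from triplicate points and given as mean ± standard deviation.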

The subject of data set [2] is Raji. Put plainly: Antiproliferative activity against human Raji cells after 24 hrs by Trypan blue exclusion method. It is filed as functional, cell-based. A digest of the protocol: (§1)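 Raji Burkitt's lymphoma cells (MYC-overexpressing) were used for lactic acid production and cell proliferation. All points were run in triplicate and reported as mean ± standard deviation.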

In data set [3] the target is T1, L-lactate dehydrogenase A chain. Nature of the data set: Inhibition of lactate dehydrogenase-A in human Raji cells assessed as reduction of intracellular lactate level after 3 hrs. It is filed as cell-based. A digest of the protocol: as §1
In data set [4] the test system is Raji. Put plainly: Potentiation of daunomycin-induced cytotoxicity against human Raji cells assessed as combination index at 40 uM after 24 hrs by Trypan blue exclusion method relative to control. The data set is classed as functional. A digest of the protocol: (§2)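 Each chemotherapeutic agent was first titrated on Raji cells to its lowest dose giving a statistically significant viability effect at 24 h. That dose was then combined with a fixed concentration of the test agent, and a combination index was calculated, where 0.8–1.2 indicates additivity. Experiments were repeated twice.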

Data set [5] concerns Raji. Put plainly: Induction of apoptosis in human Raji cells assessed as increase of BCL2 protein expression at 40 uM after 18 hrs by Western blotting. It is filed as functional, cell-based. A digest of the protocol:
(§3)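 After 18 h exposure, Raji cell lysates were analysed by Western blot for the mitochondrial apoptosis regulators BAX and BCL2. The fold change was expressed versus untreated control.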
For orientation: In western blotting, separated proteins are transferred to a membrane and probed.

In data set [6] the target is T1, L-lactate dehydrogenase A chain. Nature of the data set: Inhibition of human liver purified lactate dehydrogenase-A using NADH as substrate assessed as disappearance of NADH fluorescence. A digest of the protocol: (§4)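 Purified human LDH-A enzymatic assays were run. Inhibition constants (Ki) were calculated separately versus pyruvate and versus NADH as the varied substrate.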

The subject of data set [7] is Raji. Nature of the data set: Cell cycle arrest in human Raji cells assessed as accumulation at G2/M phase at 40 uM after 18 hrs using propidium iodide staining by flow cytometry. The data set is classed as functional, cell-based. A digest of the protocol:
(§5)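 Raji cells were exposed for 18 h, then stained with propidium iodide. Cell cycle phase distribution (S, G2/M fractions) was measured by flow cytometry and tested for statistical significance against untreated cells.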

Data set [8] addresses T1, L-lactate dehydrogenase A chain. Nature of the data set: Inhibition of lactate dehydrogenase-A in human Raji cells assessed as NAD level per 10^6 cells at 40 uM after 18 hrs (reference value: 365 pmol). It is filed as cell-based. A digest of the protocol:
(§6)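 Intracellular NAD+ and NADH were measured in Raji cells after 18 h exposure to assess the redox balance. The shift was evaluated against untreated cells with statistical testing.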

In data set [9] the test system is Raji. Nature of the data set: Potentiation of sunitinib-induced cytotoxicity against human Raji cells assessed as combination index at 40 uM after 24 hrs by Trypan blue exclusion method relative to control. The data set is classed as functional. A digest of the protocol: as §2
Data set [10] concerns Raji. Nature of the data set: Antiproliferative activity against human Raji cells at 40 uM after 24 hrs by Trypan blue exclusion method. The data set is classed as functional.
Data set [11] relates to Raji. Put plainly: Induction of apoptosis in human Raji cells assessed as increase of BAX protein expression at 40 uM after 18 hrs by Western blotting relative to control. It is filed as functional. A digest of the protocol: as §3
Data set [12] deals with T1, L-lactate dehydrogenase A chain. Nature of the data set: Inhibition of lactate dehydrogenase-A in human Raji cells assessed as reduction of NAD+ regeneration at 40 uM. The data set is classed as cell-based. A digest of the protocol:
as §6

Data set [13] has as its system Raji. Nature of the data set: Potentiation of cisplatin-induced cytotoxicity against human Raji cells assessed as combination index at 40 uM after 24 hrs by Trypan blue exclusion method relative to control. It is filed as functional. A digest of the protocol: as §2
The target in data set [14] is T1, L-lactate dehydrogenase A chain. Nature of the data set: Inhibition of lactate dehydrogenase-A in human Raji cells assessed as reduction of intracellular lactate level at 40 uM after 3 hrs. The data set is classed as cell-based.
Data set [15] has the same target. Nature of the data set: Inhibition of human liver purified lactate dehydrogenase-A using pyruvate as substrate assessed as disappearance of NADH fluorescence. A digest of the protocol:
as §4

Data set [16] deals with Raji. Nature of the data set: Cell cycle arrest in human Raji cells assessed as accumulation at S phase at 40 uM after 18 hrs using propidium iodide staining by flow cytometry. To be noted: in the assay text read “accumulation at G2/M phase” for “accumulation at S phase”. It is filed as functional, cell-based. A digest of the protocol:
as §5
(In general: In flow cytometry, cells or beads pass a laser one at a time.)

The target of data set [17] is T1, L-lactate dehydrogenase A chain. Nature of the data set: Inhibition of lactate dehydrogenase-A in human Raji cells assessed as NADH level per 10^6 cells at 40 uM after 18 hrs (reference value: 24 pmol). The data set is classed as cell-based. A digest of the protocol:
as §6

The nature of data set [18]: Cytotoxicity against lymphocytes (unknown origin) assessed as cell viability at 200 uM after 24 hrs by Trypan blue exclusion method. The data set is classed as cell-based. The following applies: lymphocyte. A digest of the protocol:
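Viability of normal lymphocytes after treatment was compared with Raji cultures across a concentration range up to 200. Significance was assessed by ANOVA.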

For data set [19], the system named is Raji. Nature of the data set: Potentiation of etoposide-induced cytotoxicity against human Raji cells assessed as combination index at 40 uM after 24 hrs by Trypan blue exclusion method relative to control. It is filed as functional. A digest of the protocol:
as §2

By pIC50 is commonly meant −log10 of the IC50, conventionally taken in molar units. As for `COc1cc(C(=O)N/N=C/c2ccc(-c3ccc(C(=O)O)cc3)o2)cc(OC)c1OC`, the pIC50 was 3.90 in data set [1], 4.00 in data set [2] and 3.87 in [3].
On the same counts, the results for `O=C(O)c1cccc(-c2ccc(/C=N/NC(=O)c3ccc4[nH]ccc4c3)o2)c1` are 4.42, 3.94 and 4.00.
As for `COc1cc(C(=O)N/N=C/c2ccc(-c3cccc(C(=O)O)c3)s2)cc(OC)c1OC`, the values for the pIC50 in data set [1], in data set [2] and in [3] were 4.39, 4.02 and 3.98, respectively.
`N#CCC(=O)N/N=C/c1ccc(-c2cccc(C(=O)O)c2)o1`: the pIC50 in data set [1] is 4.32; in data set [2], 4.19; in data set [3] it was 3.94.
Consider `O=C(O)c1cccc(-c2ccc(/C=N/NC(=O)c3cccc(CO)c3)o2)c1`, for which the pIC50 in data set [1] was 4.34; in data set [2] it was < 3.70; in data set [3] it was < 3.70.
Consider `COc1cc(C(=O)N/N=C/c2cc(-c3cccc(C(=O)O)c3)co2)cc(OC)c1OC`, for which the pIC50 is 4.49 in data set [1], 4.32 in [2] and 4.28 in data set [3].
In the case of `N#CCC(=O)N/N=C/c1ccc(-c2ccc(C(=O)O)cc2)o1`, the pIC50 in [1] is 4.43; in [3], < 3.70.
In the case of `O=C(O)c1cccc(-c2ccc(/C=N/NC(=O)c3ccc4[nH]ncc4c3)o2)c1`, the values for the pIC50 in data set [1], in data set [2] and in data set [3] were 4.39, 4.35 and < 3.70, respectively.
`O=C(O)c1cccc(-c2ccc(/C=N/NC(=O)c3cccnc3)o2)c1`: the figures for the pIC50 in data set [1], in data set [2] and in data set [3] were 4.37, < 3.70 and < 3.70, respectively.
As for `N#CCC(=O)N/N=C/c1cccc(-c2ccc(C(=O)O)cc2)n1`, the pIC50 in [1] is < 3.70.
`COC(=O)c1cccc(-c2ccc(/C=N/NC(=O)c3cccnc3)o2)c1`: in [1], the pIC50 was < 3.70.
For orientation: pKi means −log10 of the Ki, conventionally taken in molar units. One may read the inhibition as the percentage by which the read-out fell short of the control. In the case of `COc1cc(C(=O)N/N=C/c2ccc(-c3cccc(C(=O)O)c3)o2)cc(OC)c1OC`, the pIC50 is 4.43 in [1], 4.42 in data set [2] and 4.38 in data set [3]. The CI in data set [4] was determined as 0.88; in [9], 1.08; in data set [13], 1; in data set [19] it was 0.86. Further, the result in data set [5] was inactive. In addition, the figures for the pKi in data set [6] and in data set [15] were 4.33 and 4.41, respectively. For the same compound, the outcome in [7] and in data set [16] was Active. Also, the results for the Activity in data set [8], in data set [17] and in data set [18] were 351 pmol, 26 pmol and “Non-toxic”, respectively. This compound gave an inhibition at 40 µM in data set [10] of 50%. In data set [11], the “fold change (FC)” value came to 6.7. Further, the inhibition result in data set [12] was “Active”. For the same compound, the inhibition in data set [14] stood at 50%.
For `COc1cc(C(=O)N/N=C/c2c[nH]c(-c3cccc(C(=O)O)c3)c2)cc(OC)c1OC`, the pIC50 in data set [2] is 4.10; in data set [3], < 3.70.
Consider `COc1cc(C(=O)N/N=C/c2cccc(-c3cccc(C(=O)O)c3)n2)cc(OC)c1OC`, for which, in data set [1], the pIC50 is < 3.70.
